Experiments:
Primary amine oxidase [1] = target: T1, Primary amine oxidase (Pisum sativum, UniProt Q43077); assay: Inhibition of putrescine binding to Pea seedling amine oxidase; design: species or system Lathyrus oleraceus
T1 sequence (Q43077 whole entry): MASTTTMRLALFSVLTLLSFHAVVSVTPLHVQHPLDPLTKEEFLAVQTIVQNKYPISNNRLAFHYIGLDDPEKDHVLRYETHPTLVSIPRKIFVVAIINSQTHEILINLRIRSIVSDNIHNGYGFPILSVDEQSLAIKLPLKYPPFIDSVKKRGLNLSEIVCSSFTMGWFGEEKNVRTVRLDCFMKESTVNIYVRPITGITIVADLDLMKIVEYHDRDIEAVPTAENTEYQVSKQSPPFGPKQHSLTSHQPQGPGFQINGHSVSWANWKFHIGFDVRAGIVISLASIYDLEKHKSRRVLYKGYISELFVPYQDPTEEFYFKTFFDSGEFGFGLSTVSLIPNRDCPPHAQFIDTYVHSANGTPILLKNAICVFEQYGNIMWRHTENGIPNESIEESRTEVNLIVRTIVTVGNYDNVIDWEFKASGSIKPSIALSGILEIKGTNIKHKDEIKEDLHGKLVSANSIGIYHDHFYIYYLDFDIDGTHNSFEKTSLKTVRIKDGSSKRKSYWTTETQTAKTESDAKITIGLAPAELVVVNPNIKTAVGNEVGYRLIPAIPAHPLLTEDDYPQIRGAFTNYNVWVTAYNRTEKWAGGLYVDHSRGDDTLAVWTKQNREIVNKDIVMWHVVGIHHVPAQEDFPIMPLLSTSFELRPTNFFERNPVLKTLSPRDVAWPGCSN
Method in brief: (§1)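 Enzyme sources: BAO from commercial porcine serum; DAO porcine kidney enzyme; PSAO from homogenate of 8-day-old pea seedlings in 0.1 M phosphate pH 7.4, cleared by two centrifugations. Substrate at saturating 1 mM (benzylamine for BAO, putrescine for DAO/PSAO). Activity read as H2O2 production by 4-aminoantipyrine method. IC50 from five inhibitor concentrations, each in duplicate, averaged.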

[2] = target: T2, Amine oxidase [flavin-containing] A (Rattus norvegicus, UniProt P21396); assay: Inhibitory concentration for rat liver Monoamine oxidase A using 5-hydroxytryptamine
T2 sequence (P21396 whole entry): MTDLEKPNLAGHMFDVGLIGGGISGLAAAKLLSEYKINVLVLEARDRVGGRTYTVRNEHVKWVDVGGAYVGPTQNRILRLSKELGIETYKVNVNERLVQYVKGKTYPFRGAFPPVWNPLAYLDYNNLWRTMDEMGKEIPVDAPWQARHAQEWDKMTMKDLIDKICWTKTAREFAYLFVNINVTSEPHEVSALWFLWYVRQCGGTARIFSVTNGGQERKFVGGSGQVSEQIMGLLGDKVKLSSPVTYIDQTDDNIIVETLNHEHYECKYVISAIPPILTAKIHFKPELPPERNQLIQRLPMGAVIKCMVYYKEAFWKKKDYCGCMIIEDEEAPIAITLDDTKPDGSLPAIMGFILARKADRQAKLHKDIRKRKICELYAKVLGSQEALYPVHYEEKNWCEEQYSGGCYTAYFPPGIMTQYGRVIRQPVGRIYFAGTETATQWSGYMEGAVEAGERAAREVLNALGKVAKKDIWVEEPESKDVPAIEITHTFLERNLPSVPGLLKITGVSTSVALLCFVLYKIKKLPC

[3] = target: T3, Peroxisomal primary amine oxidase (Pichia angusta, UniProt P12807); assay: (§2) Inhibition of beta-phenylethylamine binding to Hansenula polymorpha amine oxidase; design: species or system Ogataea angusta
T3 sequence (P12807 whole entry): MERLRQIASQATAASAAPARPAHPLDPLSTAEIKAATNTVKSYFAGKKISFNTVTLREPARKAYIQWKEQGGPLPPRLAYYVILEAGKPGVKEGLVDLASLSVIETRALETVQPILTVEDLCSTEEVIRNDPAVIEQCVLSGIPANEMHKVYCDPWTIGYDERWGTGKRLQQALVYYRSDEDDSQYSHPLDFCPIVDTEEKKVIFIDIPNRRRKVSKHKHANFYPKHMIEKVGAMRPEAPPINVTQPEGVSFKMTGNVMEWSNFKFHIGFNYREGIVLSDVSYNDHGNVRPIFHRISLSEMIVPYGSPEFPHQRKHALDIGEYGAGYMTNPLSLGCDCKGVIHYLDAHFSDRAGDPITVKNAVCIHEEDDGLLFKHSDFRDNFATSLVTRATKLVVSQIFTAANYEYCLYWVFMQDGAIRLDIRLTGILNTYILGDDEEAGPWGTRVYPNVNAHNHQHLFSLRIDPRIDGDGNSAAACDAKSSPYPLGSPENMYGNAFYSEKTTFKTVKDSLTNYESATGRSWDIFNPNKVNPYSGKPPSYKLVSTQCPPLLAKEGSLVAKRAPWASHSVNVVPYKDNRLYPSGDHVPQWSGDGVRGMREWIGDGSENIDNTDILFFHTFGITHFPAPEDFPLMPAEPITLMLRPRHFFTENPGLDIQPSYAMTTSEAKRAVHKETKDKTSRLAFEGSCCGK

[4] = target: T4, Amine oxidase [flavin-containing] B (Rattus norvegicus, UniProt P19643); assay: Inhibitory concentration for rat liver Monoamine oxidase B using beta-phenylethylamine
T4 sequence (P19643 whole entry): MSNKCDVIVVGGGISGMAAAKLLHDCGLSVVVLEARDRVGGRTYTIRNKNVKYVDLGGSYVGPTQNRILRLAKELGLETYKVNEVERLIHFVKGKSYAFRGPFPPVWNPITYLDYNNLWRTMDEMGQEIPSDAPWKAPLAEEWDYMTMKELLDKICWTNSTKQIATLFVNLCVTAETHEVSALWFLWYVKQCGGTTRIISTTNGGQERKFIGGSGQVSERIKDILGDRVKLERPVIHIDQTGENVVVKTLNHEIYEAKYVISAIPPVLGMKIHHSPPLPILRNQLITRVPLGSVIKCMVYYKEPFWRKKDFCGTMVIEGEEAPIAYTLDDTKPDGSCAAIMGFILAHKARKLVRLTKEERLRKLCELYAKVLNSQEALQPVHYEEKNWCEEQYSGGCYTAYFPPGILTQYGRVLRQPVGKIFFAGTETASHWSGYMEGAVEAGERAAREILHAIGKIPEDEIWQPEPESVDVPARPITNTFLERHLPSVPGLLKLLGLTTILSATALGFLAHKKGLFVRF

[5] = target: T3, Peroxisomal primary amine oxidase; assay: Inhibition of phenylethylamine binding to Hansenula polymorpha amine oxidase
Method in brief: (§3)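 Enzyme: HPAO from Hansenula polymorpha NCYC-495 grown 24 h with glucose, 1 µM CuSO4 and methylamine, then homogenized in 0.1 M phosphate pH 7.4 and centrifuged. Substrate beta-phenylethylamine at saturating 1 mM. IC50 means from five inhibitor concentrations tested in duplicate.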

Primary amine oxidase [6] = target: T1, Primary amine oxidase; assay: Inhibition of putrescine binding to pea seedling amine oxidase; design: species or system Lathyrus oleraceus; method in brief: as §1
[7] = Intraperitoneal lethal dose was measured in Mus musculus; type: ADME; conditions: ip
Method in brief: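 Acute toxicity was tested in Swiss white Mus musculus. Five scaled doses were given intraperitoneally, 10 animals per dose.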

[8] = target: T3, Peroxisomal primary amine oxidase; assay: as §2; method in brief: as §3

Row | IC50 [2] [µM] | IC50 [4] [µM] | Structure (SMILES) | IC50 (Primary amine oxidase [1]) [µM] | IC50 [3] [µM] | also measured
1 | 420 | > 170 | CNc1cnccc1CN | – | – | IC50 [5]: 53 µM; IC50 (Primary amine oxidase [6]): 0.71 µM
2 | 630 | 1000 | CCOc1cncc(OCc2ccccc2)c1CN | – | – | –
3 | > 2000 | > 2000 | NCc1ccncc1N | – | – | –
4 | > 100 | 90 | NCc1ccncc1NC1CC1 | – | > 1000 | –
5 | 2200 | 2000 | CC(C)Nc1cnccc1CN | – | > 1000 | –
6 | 10 | 20 | CCCNc1cncc(N(C)CCC)c1CN | – | – | –
7 | 170 | > 170 | CNc1cncc(NC)c1CN | – | – | –
8 | – | > 1000 | CCSc1cncc(SCC)c1CN | – | – | –
9 | – | > 1000 | CC(C)(C)Sc1cncc(SC(C)(C)C)c1CN | – | – | –
10 | – | > 100 | CCNc1ccccc1CN | > 100 | – | IC50 [8]: 1500 µM

The next lines start with the compound.

Row | Structure (SMILES) | IC50 [2] [µM] | IC50 [4] [µM] | IC50 (Primary amine oxidase [1]) [µM] | IC50 [3] [µM] | also measured
11 | CNc1cncc(N(C)C)c1CN | 44 | 250 | 17 | 100 | –
12 | Cl.Cl.NCc1c(OCCCCO)cncc1OCCCCO | – | – | – | – | LD50 [7]: > 500 mg/kg
13 | Cl.Cl.NCc1c(OCCO)cncc1OCCO.O.O.O | > 1600 | > 1000 | – | – | LD [7]: > 600 mg/kg
14 | CNc1ccccc1CN | – | > 100 | > 100 | 750 | –
15 | CCOc1cncc(OCC)c1CN.Cl.Cl | > 1600 | > 1000 | 330 | > 1000 | LD50 [7]: 342 mg/kg
16 | NCc1ccncc1NC1CCCC1 | > 100 | > 100 | – | 700 | –
17 | CCNc1cncc(N(C)CC)c1CN | 63 | 300 | 55 | 350 | –
18 | CCNc1cnccc1CN | 300 | > 170 | 9.3 | 87 | –
19 | NCc1ccncc1NC1CCCCCC1 | 150 | > 100 | 1000 | > 300 | –
20 | NCc1ccncc1NCC1CCCCC1 | 95 | 70 | – | 540 | –
21 | NCc1ccncc1NC1CCCCC1 | > 100 | > 100 | – | > 1000 | –
22 | NCc1ccncc1N(C1CCCC1)C1CCCC1 | > 100 | > 100 | – | > 1000 | –
